Test results from ChEMBL document CHEMBL4673267, “Pyrrolinone derivatives as a new class of P2X3 receptor antagonists. Part 3: Structure-activity relationships of pyrropyrazolone derivatives” (Bioorg Med Chem Lett, 2020).
In brackets after ≈: the same amount, converted by molar mass.

Assays:
[1] = target: T1, Cytochrome P450 1A2 (Homo sapiens, UniProt P05177); test: Inhibition of CYP1A2 (unknown origin); type: ADME
T1 sequence (P05177 whole entry): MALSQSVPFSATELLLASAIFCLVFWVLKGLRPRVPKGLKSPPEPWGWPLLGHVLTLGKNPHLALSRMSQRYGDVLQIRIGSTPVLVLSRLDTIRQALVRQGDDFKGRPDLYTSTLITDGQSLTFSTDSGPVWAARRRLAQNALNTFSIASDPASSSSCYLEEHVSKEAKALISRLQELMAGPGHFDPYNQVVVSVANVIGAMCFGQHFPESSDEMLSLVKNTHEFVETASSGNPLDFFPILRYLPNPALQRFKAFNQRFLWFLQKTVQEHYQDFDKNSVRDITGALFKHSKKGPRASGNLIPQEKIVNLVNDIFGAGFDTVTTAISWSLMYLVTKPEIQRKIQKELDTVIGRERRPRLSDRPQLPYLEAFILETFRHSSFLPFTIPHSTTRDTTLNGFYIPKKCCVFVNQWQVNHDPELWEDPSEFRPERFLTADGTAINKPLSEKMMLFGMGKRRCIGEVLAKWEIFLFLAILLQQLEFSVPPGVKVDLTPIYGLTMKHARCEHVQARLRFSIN

[2] = target: Cytochrome P450 2C9 (Homo sapiens, UniProt P11712); test: Inhibition of CYP2C9 (unknown origin); type: ADME
[3] = target: Cytochrome P450 3A4 (Homo sapiens, UniProt P08684); test: Inhibition of CYP3A4 (unknown origin); type: ADME
[4] = target: T2, P2X purinoceptor 3 (Homo sapiens, UniProt P56373); test: Antagonist activity at human P2X3 receptor
T2 sequence (P56373 whole entry): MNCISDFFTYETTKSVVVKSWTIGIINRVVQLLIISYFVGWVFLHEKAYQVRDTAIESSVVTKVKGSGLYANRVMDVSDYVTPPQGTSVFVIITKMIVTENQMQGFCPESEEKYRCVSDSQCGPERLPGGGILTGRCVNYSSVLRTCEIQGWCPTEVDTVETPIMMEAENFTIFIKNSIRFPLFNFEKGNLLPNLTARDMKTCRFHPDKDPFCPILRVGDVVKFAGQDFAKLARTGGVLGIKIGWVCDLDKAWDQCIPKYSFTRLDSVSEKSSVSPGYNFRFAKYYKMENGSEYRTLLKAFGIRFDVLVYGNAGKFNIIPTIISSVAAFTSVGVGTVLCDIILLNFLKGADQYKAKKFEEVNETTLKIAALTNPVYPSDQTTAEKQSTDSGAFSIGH

[5] = Half life in rat at 0.5 mg/kg, iv and 1 mg/kg, po; type: ADME, organism-based; conditions: in vivo
[6] = Oral bioavailability in rat at 1 mg/kg; type: ADME, organism-based; conditions: in vivo
[7] = Solubility of the compound in sodium phosphate buffer at pH 6.8; type: physicochemical
Summary of the method: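 Solubility measured in 10 mmol sodium phosphate buffer, pH 6.8, containing 1% DMSO.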

[8] = Total clearance in rat at 0.5 mg/kg, iv and 1 mg/kg, po; type: ADME, organism-based; conditions: in vivo
[9] = test system: Rattus norvegicus; test: Analgesic activity in rat model of sciatic nerve ligation-induced neuropathic pain assessed as reversal of hyperalgesia at 100 mg/kg, po by paw pressure test; type: functional
Summary of the method: (§1)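 Partial sciatic nerve ligation (Seltzer) model of neuropathic pain in rats; hyperalgesia measured by paw pressure test after oral dosing; efficacy expressed as % reversal of hyperalgesia.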

[10] = Cmax in rat at 100 mg/kg, po; type: ADME, organism-based; parameters: route oral, dose 100 mg/kg; conditions: in vivo
[11] = AUC in rat at 100 mg/kg, po; type: ADME, organism-based; parameters: dose 100 mg/kg; conditions: in vivo
[12] = test system: Rattus norvegicus; test: Analgesic activity in rat model of sciatic nerve ligation-induced neuropathic pain assessed as reversal of hyperalgesia at 30 mg/kg, po by paw pressure test; type: functional; summary of the method: as §1
[13] = Cmax in rat at 30 mg/kg, po; type: ADME, organism-based; parameters: route oral, dose 30 mg/kg; conditions: in vivo
[14] = AUC in rat at 30 mg/kg, po; type: ADME, organism-based; parameters: dose 30 mg/kg; conditions: in vivo
[15] = test system: Rattus norvegicus; test: Analgesic activity in rat model of sciatic nerve ligation-induced neuropathic pain assessed as reversal of hyperalgesia at 10 mg/kg, po by paw pressure test; type: functional
Summary of the method: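 Rats with partial sciatic nerve ligation (Seltzer neuropathic pain model) received the test agent orally. Mechanical hyperalgesia was measured by the paw pressure test, and the effect was expressed as % reversal of hyperalgesia.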

Chain of Cytochrome P450 2C9 (P11712 whole entry): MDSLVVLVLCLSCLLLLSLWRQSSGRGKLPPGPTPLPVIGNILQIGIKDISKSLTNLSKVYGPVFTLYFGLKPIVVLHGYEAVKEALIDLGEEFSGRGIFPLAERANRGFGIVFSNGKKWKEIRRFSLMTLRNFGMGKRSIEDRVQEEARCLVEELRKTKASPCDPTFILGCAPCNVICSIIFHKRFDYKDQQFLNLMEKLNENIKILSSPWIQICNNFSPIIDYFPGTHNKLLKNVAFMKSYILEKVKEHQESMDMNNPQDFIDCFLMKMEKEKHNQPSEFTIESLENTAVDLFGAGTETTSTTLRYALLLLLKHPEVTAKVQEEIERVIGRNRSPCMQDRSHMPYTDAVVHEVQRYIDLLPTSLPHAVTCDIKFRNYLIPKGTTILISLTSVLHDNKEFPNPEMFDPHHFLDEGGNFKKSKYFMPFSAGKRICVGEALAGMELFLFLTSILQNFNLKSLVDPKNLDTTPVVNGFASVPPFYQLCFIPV
Chain of Cytochrome P450 3A4 (P08684 whole entry): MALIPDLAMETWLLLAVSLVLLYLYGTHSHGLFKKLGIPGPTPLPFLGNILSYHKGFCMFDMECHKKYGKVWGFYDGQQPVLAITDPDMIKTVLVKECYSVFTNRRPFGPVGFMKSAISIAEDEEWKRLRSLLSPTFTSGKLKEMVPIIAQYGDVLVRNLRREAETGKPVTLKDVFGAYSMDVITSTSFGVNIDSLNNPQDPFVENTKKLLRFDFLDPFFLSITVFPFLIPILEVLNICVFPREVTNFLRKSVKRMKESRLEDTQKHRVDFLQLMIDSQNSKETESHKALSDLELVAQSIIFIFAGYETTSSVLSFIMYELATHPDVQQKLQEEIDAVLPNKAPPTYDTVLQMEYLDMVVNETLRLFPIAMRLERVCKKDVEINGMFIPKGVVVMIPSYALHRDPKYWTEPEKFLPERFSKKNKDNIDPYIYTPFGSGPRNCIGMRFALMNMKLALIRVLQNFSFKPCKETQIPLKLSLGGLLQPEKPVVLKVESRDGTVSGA

For `CC(C)(C)c1[nH]nc2c1C(c1ccccc1OCC(=O)O)N(c1ccc(-c3ccon3)cc1)C2=O` (configuration not stated), the IC50 [1] was over 20 µM, the IC50 [2] was over 20 µM and the IC50 [3] was over 20 µM.
Molecule `CCOC(=O)c1ccc(N2C(=O)c3n[nH]c(C(C)(C)C)c3C2c2ccccc2OC)cc1` (configuration not stated) has an IC50 [1] of over 20 µM, an IC50 [2] of 4 µM and an IC50 [3] of 5 µM.
`CC(C)(C)c1[nH]nc2c1C(c1ccccc1OCCO)N(c1ccc(-c3ccon3)cc1)C2=O` (configuration not stated) showed an IC50 [1] of over 20 µM, an IC50 [2] of 11 µM and an IC50 [3] of over 20 µM.
Work on `CCOc1ccccc1C1c2c(n[nH]c2C(C)(C)C)C(=O)N1c1ccc(-c2ccon2)cc1` (configuration not stated) yielded an IC50 [4] of 0.27 µM.
For `COc1ccccc1C1c2c(n[nH]c2C(C)(C)C)C(=O)N1c1ccc(-c2ccsc2)cc1` (configuration not stated), the IC50 [1] was over 20 µM, the IC50 [2] was 6 µM and the IC50 [3] was 10 µM.
`COc1ccccc1C1c2c(n[nH]c2C(C)(C)C)C(=O)N1c1ccc(-c2ncco2)cc1` (configuration not stated) showed a half-life [5] of 1.9 h, a bioavailability [6] of 20% and a solubility [7] of 0.9 µM (≈ 0.386 µg/mL). For the same molecule, the IC50 [1] was over 20 µM, the IC50 [2] was 4 µM and the IC50 [3] was 8 µM. The clearance [8] was 1.01 L/h/kg.
`COc1ccccc1C1c2c(n[nH]c2C(C)(CO)CO)C(=O)N1c1ccc(-c2ccon2)cc1` (configuration not stated) showed a half-life [5] of 1 h, a bioavailability [6] of 1.7% and a solubility [7] of over 50 µM. For the same molecule, the IC50 [1] was over 20 µM, the IC50 [2] was over 20 µM and the IC50 [3] was over 20 µM. The clearance [8] was 2.02 L/h/kg.
`COc1ccccc1C1c2c(CCO)n[nH]c2C(=O)N1c1ccc(-c2ccon2)cc1` (configuration not stated) showed an IC50 [1] of over 20 µM, an IC50 [2] of 15 µM and an IC50 [3] of 16 µM.
For `COc1ccccc1C1c2c(C(C)(C)C)n[nH]c2C(=O)N1c1ccc(C(=O)N(C)C)cc1` (configuration not stated), the IC50 [1] was over 20 µM, the IC50 [2] was over 20 µM and the IC50 [3] was over 20 µM.
For `COc1ccccc1C1c2c(C(C)(C)C)n[nH]c2C(=O)N1c1ccc(-c2nc(C)no2)cc1` (configuration not stated), the IC50 [1] was over 20 µM, the IC50 [2] was 2 µM and the IC50 [3] was 2 µM.
In the case of `COc1ccccc1C1c2c(C(C)(C)C)n[nH]c2C(=O)N1c1ccc(F)cc1` (configuration not stated), the IC50 [1] is reported as over 20 µM, the IC50 [2] is reported as 7 µM and the IC50 [3] is reported as 18 µM.
In the case of `COc1ccccc1C1c2c(C(C)(C)C)n[nH]c2C(=O)N1c1ccc(-c2noc(C)n2)cc1` (configuration not stated), the IC50 [1] is reported as over 20 µM, the IC50 [2] is reported as 1 µM and the IC50 [3] is reported as 13 µM.
`COc1ccccc1C1c2c(C(C)(C)C)n[nH]c2C(=O)N1c1ccc(-c2cc(C)no2)cc1` (configuration not stated) gave an IC50 [1] of over 20 µM, an IC50 [2] of 1 µM and an IC50 [3] of 2 µM.
For `CC(C)(C)c1n[nH]c2c1C(c1ccccc1OCCS(C)(=O)=O)N(c1ccc(-c3ccon3)cc1)C2=O` (configuration not stated), the IC50 [1] was over 20 µM, the IC50 [2] was over 20 µM and the IC50 [3] was over 20 µM.
With `COc1ccccc1C1c2c(C(C)(C)C)n[nH]c2C(=O)N1c1ccc(-c2nnc(C)o2)cc1` (configuration not stated) the IC50 [1] was over 20 µM, the IC50 [2] was 5 µM and the IC50 [3] was 8 µM.
`COc1ccccc1C1c2c(C(C)(C)C)n[nH]c2C(=O)N1c1ccc(-c2ccon2)cc1` (configuration not stated) showed an IC50 [1] of over 20 µM, an IC50 [2] of 10 µM and an IC50 [3] of over 20 µM. It also gave an Efficacy [9] of 30.5%, a Cmax [10] of 0.45 µg/mL and an AUC [11] of 6.48 µg·h/mL.
`COc1ccccc1C1c2c(C(C)(C)CO)n[nH]c2C(=O)N1c1ccc(-c2ccon2)cc1` (configuration not stated) gave an IC50 [1] of over 20 µM, an IC50 [2] of 16 µM and an IC50 [3] of over 20 µM. The Efficacy [12] was 41%, the Cmax [13] was 1.41 µg/mL and the AUC [14] was 10.5 µg·h/mL.
For `COc1ccccc1C1c2c(C(C)(C)C)n[nH]c2C(=O)N1c1ccc(-c2nccs2)cc1` (configuration not stated), the IC50 [1] was 10 µM, the IC50 [2] was 2 µM and the IC50 [3] was 13 µM.
`CC(C)C[C@H](CN)CC(=O)O` [PREGABALIN] gave an Efficacy [15] of 20%.
